Source: ChEMBL document CHEMBL1122092, “Synthesis of some potential antihypertensive phthalazinyl- and quinoxalinylguanidines” (J Med Chem, 1982)

Experiments:
Rattus norvegicus [1] = test: Percent change of heart rate in conscious DOCA Hypertensive rat at 2 hour after administration of dose of 10 mL (mg/kg po); assay type: functional
How it was run: (§1)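 Male DOCA (metacorticoid) hypertensive rats, conscious, with an aortic catheter implanted under halothane anaesthesia at least 48 h beforehand. Fasted 18 h, then dosed orally; saline vehicle 10 mL. Blood pressure recorded via pressure transducer with minimal restraint; a tachograph triggered by the pulse gave heart rate. Percent change from pre-dose control read at 1, 2, 3, 5 and 22 h.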

Rattus norvegicus [2] = test: Percent change of mean arterial blood pressure in conscious DOCA Hypertensive rat at 1 hour, after administration of dose 10 mL (mg/kg po); assay type: functional; how it was run: as §1
[3] = molecular target: Adrenergic receptor alpha; test: In vitro presynaptic antagonist activity against Alpha adrenergic receptor in rat vas deferens; assay type: functional, tissue-based
How it was run: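 Rat vas deferens under 0.1 Hz stimulation; cumulative clonidine concentration-response curves run with increasing concentrations of test agent to gauge presynaptic α-antagonism; pA2 reported. Mean of three experiments ± SEM.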

Rattus norvegicus [4] = test: Percent change of heart rate in conscious DOCA Hypertensive rat at 22 hour after administration of dose of 10 mL (mg/kg po); assay type: functional; how it was run: as §1
Rattus norvegicus [5] = test: Percent change of mean arterial blood pressure in conscious DOCA Hypertensive rat at 5 hour, after administration of dose 10 mL (mg/kg po); assay type: functional; how it was run: as §1
Rattus norvegicus [6] = test: Percent change of mean arterial blood pressure in conscious DOCA Hypertensive rat at 3 hour, after administration of dose 10 mL (mg/kg po); assay type: functional; how it was run: as §1
Rattus norvegicus [7] = test: Percent change of mean arterial blood pressure in conscious DOCA Hypertensive rat at 2 hour, after administration of dose 10 mL (mg/kg po); assay type: functional; how it was run: as §1
Rattus norvegicus [8] = test: In vivo threshold intravenous dose required to cause reversal of clonidine on blood pressure in pithed rat; assay type: functional
How it was run: (§2)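 Pithed rats given clonidine 30 μg/kg iv, which acts presynaptically (hypogastric nerve response) and postsynaptically (pressor response). Test agents were then injected iv to find the threshold dose reversing each clonidine action. Five rats per drug.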

Rattus norvegicus [9] = test: In vivo threshold intravenous dose required to cause reversal of clonidine on hypogastric nerves in pithed rat; assay type: functional, Hypogastric nerve; how it was run: as §2
Rattus norvegicus [10] = test: Percent change of heart rate in conscious DOCA Hypertensive rat at 5 hour after administration of dose of 10 mL (mg/kg po); assay type: functional; how it was run: as §1
Rattus norvegicus [11] = test: Percent change of heart rate in conscious DOCA Hypertensive rat at 3 hour after administration of dose of 10 mL (mg/kg po); assay type: functional; how it was run: as §1
Rattus norvegicus [12] = test: Percent change of heart rate in conscious DOCA Hypertensive rat at 1 hour after administration of dose of 10 mL (mg/kg po); assay type: functional; how it was run: as §1
Rattus norvegicus [13] = test: Percent change of mean arterial blood pressure in conscious DOCA Hypertensive rat at 22 hour, after administration of dose 10 mL (mg/kg po); assay type: functional; how it was run: as §1
[14] = molecular target: Adrenergic receptor alpha; test: In vitro postsynaptic antagonist activity against Alpha adrenergic receptor in rat anococcygeus muscle; assay type: functional, tissue-based
How it was run: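 Rat anococcygeus muscle; cumulative noradrenaline concentration-response curves obtained as control and again with increasing concentrations of test agent present; postsynaptic α-antagonism expressed as pA2. Mean of three experiments ± SEM.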

| Compound | Change (Rattus norvegicus [1]) | Change (Rattus norvegicus [2]) | pA2 [3] | Change (Rattus norvegicus [4]) | Change (Rattus norvegicus [5]) | Change (Rattus norvegicus [6]) | Change (Rattus norvegicus [7]) | Dose (Rattus norvegicus [8]) | Dose (Rattus norvegicus [9]) | Change (Rattus norvegicus [10]) | Change (Rattus norvegicus [11]) | Change (Rattus norvegicus [12]) | Change (Rattus norvegicus [13]) | pA2 [14] |
| --- | --- | --- | --- | --- | --- | --- | --- | --- | --- | --- | --- | --- | --- | --- |
| N=C(N)Nc1nncc2ccccc12 | -14% | -22% | 5.7 | 3% | -20% | -24% | -20% | 1 mg/kg | 3 mg/kg | 1% | 7% | 2% | 4% | 4.9 |
| CNc1nnc2c3ccccc3cnn12 | -25% | -12% |  | -10% | -5% | -12% | -13% |  |  | -25% | -25% | -23% | 4% |  |
| c1ccc2c(NC3=NCCN3)nncc2c1 |  |  | 6 |  |  |  |  | 0.3 mg/kg | 3 mg/kg |  |  |  |  | 4.8 |
| Cc1ccc(N(CC2=NCCN2)c2cccc(O)c2)cc1 [PHENTOLAMINE] | 22% | -41% |  | 7% | -22% | -33% | -34% | 0.03 mg/kg | 0.03 mg/kg | 11% | 18% | 21% | 6% |  |
| CCCC/N=C(\N)Nc1nncc2ccccc12 | 19% | -10% | 6.6 | 11% | -9% | -12% | -10% | 1 mg/kg | 1 mg/kg | 18% | 21% | 14% | 8% | 5.2 |
| Nc1nnc2c3ccccc3cnn12 | 7% | -14% |  | 7% | -23% | -20% | -19% |  |  | 2% | 6% | 8% | -3% |  |
| NNc1nncc2ccccc12 [HYDRALAZINE] | -1% | -47% |  | 8% | -39% | -44% | -45% |  |  | 11% | 2% | -5% | -15% |  |
| CCCC/N=C(/N)Nc1nc2ccccc2nc1C | -2% | -3% | 6.3 | 2% | 5% | 0% | -5% | >1 mg/kg | >1 mg/kg | -4% | -5% | 3% | 20% | < 5.5 |
